An excerpt weighted towards active compounds, which were near 1.5% of everything screened.
RanGTP-Impb inh – inhibitors of RanGTP-importin-beta interaction, primary screen, biochemical, FRET, CFP-Ran, YFP-importin-beta, homogeneous; AID 2216, 2009; actives 1.1% (n = 300,000); cell-free CFP-Ran/YFP-importin-beta FRET ratio; inhibition, % (concentration not given with the values);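 active = more than half of the replicate wells show a fall in the fluorescence ratio signal beyond about 16%, limit read from the data, passing the limit was not always enough; inconclusive = exactly half of the replicate wells pass the set limit; inactive = fewer than half of replicates pass the limit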
Hck Nef HTS – inhibitors of Nef-activated human Hck kinase, primary screen, biochemical, Z-Lyte FRET, 384-well, Hck-YEEI; Recombinant Hck-YEEI plus Nef, Z-Lyte FRET kinase assay; inhibition, % at 20 µM; Tyrosine-protein kinase HCK (Homo sapiens), P08631; actives 0.68% (n = 220,000);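 active = Hck-Nef kinase inhibition above about 50%, limit read from the data; inactive = inhibition below that limit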
CaV13 ICDI inh – Primary screen for inhibitors of IQ motif and Ca2+-dependent inactivation inhibitor domain binding in CACNA1D, Förster resonance energy transfer in living cells, …; HEK cells, CFP/YFP FRET ICDI-IQ, plate reader, 10 min; percent FRET-ratio fall versus neutral wells; inhibition, % at 12.3 µM; actives 0.098% (n = 340,000); AID 743397;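 active = mean replicate inhibition of at least 30% and at least 1% of replicates passing that level; inconclusive = only one of the two criteria is met; inactive = neither criterion is met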
Runt-SMMHC FRET – inhibitors of RUNX1 Runt–CBFb-SMMHC binding, primary screen, biochemical, FRET, Cerulean-Runt, Venus-CBFb-SMMHC, uHTS. AID 1434, 2008. Cerulean-Runt/Venus-CBFb-SMMHC FRET ratio 530/480, 1 h. Runt-related transcription factor 1 (Homo sapiens) + Core-binding factor subunit beta …. inhibition, % at 20 µM. actives 0.74% (n = 220,000);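 active = mean inhibition across duplicate retests at 20 µM reaching about 50%, limit read from the data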;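 note: inhibitors lower the FRET ratio by blocking Runt binding to CBFb-SMMHC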
Target sequence (Q01196 whole entry, looked up): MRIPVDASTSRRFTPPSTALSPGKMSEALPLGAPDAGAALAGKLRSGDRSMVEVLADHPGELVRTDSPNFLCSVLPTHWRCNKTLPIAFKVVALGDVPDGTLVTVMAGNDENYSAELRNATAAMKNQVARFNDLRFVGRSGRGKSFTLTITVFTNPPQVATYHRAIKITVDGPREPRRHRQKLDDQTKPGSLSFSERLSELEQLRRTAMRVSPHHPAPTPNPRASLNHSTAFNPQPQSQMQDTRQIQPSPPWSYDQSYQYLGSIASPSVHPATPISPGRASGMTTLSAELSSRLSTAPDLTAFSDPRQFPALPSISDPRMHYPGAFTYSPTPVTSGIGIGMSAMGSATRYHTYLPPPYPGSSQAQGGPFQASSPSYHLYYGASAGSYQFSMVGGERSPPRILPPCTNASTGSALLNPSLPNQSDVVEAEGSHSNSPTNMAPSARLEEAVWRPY
Target sequence (Q13951 whole entry, looked up): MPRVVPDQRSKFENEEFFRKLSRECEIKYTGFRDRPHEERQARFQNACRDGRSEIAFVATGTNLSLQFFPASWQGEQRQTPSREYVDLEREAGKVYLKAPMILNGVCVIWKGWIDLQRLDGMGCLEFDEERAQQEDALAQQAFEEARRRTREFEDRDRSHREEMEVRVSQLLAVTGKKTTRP
Runt-CBFb FRET – inhibitors of RUNX1 Runt–CBFb binding, primary screen, biochemical, FRET, Cerulean-Runt, Venus-CBFb, uHTS; Cerulean-Runt/Venus-CBFb FRET ratio 530/480, 1 h; inhibition, % at 20 µM; actives 0.46% (n = 220,000);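 active = inhibition over about 50% at 20 µM in the single-dose screen, limit read from the data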
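test system = Cerulean-tagged RUNX1 Runt domain (FRET donor) fusion protein | reagent = Venus-CBFb binding partner, 100 nM | incubation = protein complex preformed 1 h, compound exposure 1 h, room temperature, dark | detection = FRET fluorescence | read-out basis = loss of energy transfer signal | controls = 5 µM unlabeled CBFb as full-inhibition high control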
A number is an active result; – = inactive; ? = inconclusive; · = no result given; + = active, no number.

SMILES	RanGTP-Impb inh	Hck Nef HTS	CaV13 ICDI inh	Runt-SMMHC FRET	Runt-CBFb FRET
O=[N+]([O-])c1cccc(N=Cc2sc3ccccc3c2O)c1	–	–	–	87.1	–
N#C/C(=C/c1ccc(-c2ccc(S(=O)(=O)N3CCOCC3)cc2)o1)C(=O)NC1CC1	·	·	–	·	·
CC(=O)Nc1cccc(N/C=C(\C=O)c2nc3ccccc3o2)c1	–	–	–	66	–
O=C(O)CCC(=O)NNc1nc2ccccc2nc1-c1ccccc1	–	–	–	–	–
CCCNC(=O)COC(=O)c1cccnc1Nc1ccccc1F	–	–	–	–	–
COc1ccc(NC(=O)CSc2nnnn2Cc2ccccc2)cc1	–	–	–	–	–
CCOC(=S)SCc1cn2ccc(C)cc2n1	21	–	–	–	–
CCOc1ccc(C2C(C#N)=C(N)SC(N)=C2C#N)c(OCC)c1	18.9	–	·	–	–
COC(=O)c1ccc(N2CCN(C)CC2)c(NC(=O)COc2cccc(C)c2)c1	–	·	–	·	·
CCCCCn1c(=NC(C)=O)c(C#N)cc2c(=O)n3ccccc3nc21	108	–	–	–	–
CC(=O)NCCN=C(C)c1sc2ccccc2c1O	54.1	–	·	–	–
C/C(=N\OCC(=O)OC(C)C(=O)Nc1ccc(C(N)=O)cc1)c1ccc2c(c1)OCO2 (centres undefined)	–	·	–	·	·
Nc1nonc1C(=O)NCCNCc1ccccc1OCc1ccc(F)cc1	17.9	–	–	–	–
CCN(CC)c1nc2ccccc2nc1C(C#N)C(=O)NCCc1ccccc1 (centres undefined)	51.7	–	–	58.8	–
Cc1cc(C)cc(N2C(N)=NC(N)=NC2c2ccccc2F)c1 (centres undefined)	–	·	–	·	·
COc1ccc(C2C(C#N)=C(N)SC(N)=C2C#N)cc1OC	47.5	–	–	–	–
Nc1nnc(/C=C/c2ccccc2Cl)s1	–	–	–	–	–
Cc1occc1-c1nnc(SCC(=O)N(C)c2ccccc2)n1C	26	·	–	·	·
CCCCCCc1cc2cc(-c3nnc(-c4ccccc4OC)o3)c(=O)oc2cc1O	136	–	–	58	–
Cn1c(-c2cc3ccccc3oc2=O)nc2ccccc21	–	–	–	–	–
Cc1ccc(CNc2nc(C)nc3sc4c(c23)CCC4)cc1	25.5	–	–	–	–
COc1ccc(OCC(=O)NNC(=O)C(=O)Nc2ccccc2)cc1	·	·	–	·	·
O=c1oc2cc(O)ccc2c2oc3cc(O)ccc3c12	?	–	–	56	–
COc1cc(-c2nc3cnccn3c2Nc2c(C)cccc2C)ccc1O	52.5	–	·	–	–
O=C1CCN2C=Nc3cccc4ccc1c2c34	69	–	–	–	–
SMILES	RanGTP-Impb inh	Hck Nef HTS	CaV13 ICDI inh	Runt-SMMHC FRET	Runt-CBFb FRET
COc1ccc(NC(=S)N2CCC(C(=O)c3ccc(OC)cc3)CC2)cc1	–	·	–	·	·
O=[N+]([O-])c1cccc(C2CC(c3ccccc3)=NN2c2ccccc2)c1 (centres undefined)	–	·	–	·	·
N#Cc1c(NC(=O)CSc2nnc(-c3ccncc3)n2CC2CCCO2)sc2c1CCCC2 (centres undefined)	–	–	·	–	–
C=CCNc1nc(N2CCOCC2)c(C#N)c2c1CN(C)CC2	95.7	–	–	54.7	–
C#CCOc1ccc(C2C3=C(CCCC3=O)N(CC(=O)O)C3=C2C(=O)CCC3)cc1Br	116.9	·	–	·	·
O=C(CN1C(=O)COc2ccccc21)N1CCCC1	–	·	–	·	·
CCc1nc(N)c(C#N)c(-c2cccnc2)c1C	·	–	·	–	–
NS(=O)(=O)c1ccc(CCNC(=O)CCCCCn2c(=S)[nH]c3ccc(Br)cc3c2=O)cc1	–	50.1	–	–	–
CCOc1ccccc1/C=C/c1nc2ccccc2[nH]c1=O	70.7	·	–	·	·
CCN(CC)c1ccc2cc(S(=O)(=O)c3ccc(C)cc3)c(=O)oc2c1	137.0	–	–	79.2	–
Cc1cc(C)n(C(=O)c2ccc([N+](=O)[O-])cc2Cl)n1	?	·	–	·	·
COc1ccc(N=Cc2cc3c(cc2O)OC(N)=C(C#N)C3c2ccccc2)cc1 (centres undefined)	–	–	–	87.6	–
Cc1cc(C(=O)N/N=C2\CC(=O)CC(C)(C)C2)c2ccccc2n1	–	–	–	–	–
O=C1c2cnc3ncnn3c2CC2c3ccccc3CCN12 (centres undefined)	–	–	–	–	–
Cc1ccc2c(n1)sc1c(-c3ccc(Br)cc3)c(C#N)c(N)nc12	79	–	·	–	–
O=C(CN1C(=O)N/C(=C\c2ccccc2OCc2ccc(C(=O)O)cc2)C1=O)Nc1ccccc1F	–	·	–	·	·
CCCN1C(=O)/C(=C/c2c(NCCCOCC)nc3c(C)cccn3c2=O)SC1=S	·	–	–	–	–
CCc1nnc(NS(=O)(=O)c2ccc(N/C=C/C(=O)c3ccc(OC)cc3)cc2)s1	–	–	–	50	–
O=C(NCc1ccc(Cl)cc1)C1CCN(c2nnc(N3CCCC3=O)s2)CC1	–	·	–	·	·
N#CC1=C(N)Oc2cc(O)ccc2C1c1ccccc1 (centres undefined)	52.7	–	–	64.6	–
Cc1csc(NC(=O)CSc2[nH]c(=O)ncc2C)n1	–	·	–	·	·
Cc1cc(C)c2c(n1)nn1c(NCCN3CCOCC3)cc(C)nc21	35.5	–	–	–	–
CCCOc1ccc(NC(=O)c2c(-c3ccccc3)noc2C)cc1	–	–	36.1	–	–
O=C1c2ccccc2[C@@H]2Cc3csc[n+]3[C@H]12	·	·	–	·	·
COc1ccc(C(C)(C)C)cc1NC(=O)C1CC(=O)N(C2CCCC2)C1 (centres undefined)	·	·	–	·	·
COCCN(CC(=O)Nc1cccc(C)c1C)C(=O)c1ccc(-n2cccn2)cc1	·	·	–	·	·
Cc1ccc(NC(=O)C(OC(=O)c2ccccc2Cl)c2ccccc2)cc1Cl (centres undefined)	–	–	–	–	–

Bioassay records (PubChem BioAssay)
